From PubChem BioAssay
The list is not random: actives were taken first. Their share in the collection is about 1%.
Thrombin inh – thrombin (human) inhibition; alpha-thrombin, Boc-VPR-AMC fluorogenic substrate cleavage; inhibition, % at 5 µM; hit rate 0.26% among 220,000; AID 1046;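 active = inhibition at or above 40%; inactive = inhibition below 40%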;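 also: 0% = enzyme with no compound and 100% = wells without enzyme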
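Assay system: human alpha-thrombin enzyme. Reagent: Boc-VPR-AMC substrate, 15 µM final. Compound dosing: one concentration per compound, 5 µM, with 0.2% DMSO. Incubation: room-temperature reaction. Technique: AMC fluorescence, 355/460 nm. Measure: % inhibition relative to enzyme controls and enzyme-free blanks.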
FXIIa inh – blocks human coagulation factor XIIa protease activity; inhibition, % at 5 µM; hit rate 0.3% among 220,000; purified FXIIa, Boc-QGR-AMC fluorogenic substrate, 2 h; P00748; in the data active = inhibition above about 40%;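 also: 0% = enzyme with no compound and 100% = blank without enzyme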
Target sequence (P00748 20-372 limits assumed): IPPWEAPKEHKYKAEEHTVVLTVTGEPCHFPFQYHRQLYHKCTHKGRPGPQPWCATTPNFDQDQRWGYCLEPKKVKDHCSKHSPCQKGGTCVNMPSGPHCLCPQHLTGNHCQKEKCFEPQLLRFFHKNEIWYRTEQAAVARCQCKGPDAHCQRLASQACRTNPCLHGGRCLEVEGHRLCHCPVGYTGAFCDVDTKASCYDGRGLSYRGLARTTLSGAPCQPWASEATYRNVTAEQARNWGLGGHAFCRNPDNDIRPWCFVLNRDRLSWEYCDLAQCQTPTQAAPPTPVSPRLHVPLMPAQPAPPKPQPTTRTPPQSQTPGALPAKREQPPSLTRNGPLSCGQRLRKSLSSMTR
Target sequence (P00748 373-615 limits assumed): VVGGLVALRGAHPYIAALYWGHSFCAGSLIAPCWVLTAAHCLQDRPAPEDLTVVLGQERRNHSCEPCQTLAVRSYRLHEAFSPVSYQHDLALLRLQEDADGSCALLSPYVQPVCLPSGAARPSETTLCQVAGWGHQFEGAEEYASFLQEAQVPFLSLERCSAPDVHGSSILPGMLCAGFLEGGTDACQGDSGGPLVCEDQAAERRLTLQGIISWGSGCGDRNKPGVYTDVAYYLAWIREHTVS
KLK5 inh – kallikrein 5 (human) inhibition. recombinant hK5, fluorogenic AMC substrate cleavage. AID 873. inhibition, % at 5 µM. hit rate 0.59% among 210,000;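 active = inhibition of 40% or more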;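 also: 0% = enzyme controls without compound and 100% = no-enzyme blanks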
FXIa inh 1536 – inhibitors of human coagulation factor XIa; P03951; inhibition, % at 5 µM; hit rate 0.14% among 220,000; purified FXIa, Boc-Glu-Ala-Arg-AMC fluorogenic substrate;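 active = inhibition of at least 40%; inactive = inhibition below 40%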;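 also: fluorescence of freed AMC excited at 355 nm; 0% = enzyme without compound and 100% = no enzyme blank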
* marks the source's active call; other numbers are inactive results; nt = no result given.

SMILES | Thrombin inh | FXIIa inh | KLK5 inh | FXIa inh 1536
CCOc1ccc2[nH]c(=O)c(C(c3nnnn3C3CCCCC3)N3CCN(CC)CC3)cc2c1 (stereo not given) | -3 | -18 | -1 | -19
COc1ccc(CCCc2n[nH]c(=S)n2C)cc1C | 9 | 30 | 43* | 30
Cc1ccc(C(=O)ONc2ccc(N=O)cc2)cc1 | 1 | 44* | -8 | 8
Cc1ccccc1NC(=O)c1cccc2nc3ccccc3nc12 | 1 | 44* | 14 | 13
C=C(C)Cn1c(=O)c(NC(=O)c2ccccc2)c2n(c1=S)CCC2 | 25 | 20 | 41* | 16
CC(C)CCN(C)C1CCN(S(=O)(=O)c2cccc(C(F)(F)F)c2)CC1 | 26 | -9 | 53* | 4
CCOC(=O)C1=C(C)NC(=S)N(C(C)=O)C1c1ccc(Cl)cc1 (stereo not given) | 0 | 6 | -6 | 1
O=C(Nc1ccccc1C(=O)NC(Cc1ccc(O)cc1)C(=O)O)c1ccccc1 (stereo not given) | 1 | 6 | -2 | 0
CCOC(=O)C1CCN(c2ccc(Cl)nn2)CC1 | 3 | 0 | -13 | -1
CCN1CCN(CC(=O)Nc2cc(C)on2)CC1 | 3 | 27 | 42* | 46*
Cc1cc(=O)oc2cc(OCCCN3C(=O)c4ccccc4C3=O)ccc12 | -8 | 3 | -4 | 6
Cc1nn(-c2ccccc2)c(C)c1/C=N/NC(=O)c1cc(C2CC2)[nH]n1 | 1 | 6 | 5 | 1
O=C(CSc1nc2ccccc2c(=O)[nH]1)c1ccccc1 | 5 | 15 | -7 | 10
Cn1c(/C(C#N)=C/C2CC=CCC2)nc2ccccc21 (stereo not given) | 7 | 6 | 47* | 3
O=C(c1oc(=O)c2ccccc2c1-c1ccccc1)N1CCN(C2CCCCC2)CC1 | -1 | 10 | 4 | -1
CC1=CCC2C(=O)N(C(C)c3ccccc3)C(=O)C2C1 (stereo not given) | 1 | 13 | -6 | 64*
COc1cccc(CC2(CO)CCN(Cc3ccc4cccc(F)c4n3)CC2)c1 | -1 | 13 | nt | 5
COc1ccccc1-c1nnc(SCC(=O)O)n1-c1ccc(C)cc1 | -8 | 8 | -4 | -2
CCN(CC)CCSc1nnc2c3ccccc3n(Cc3ccccc3)c2n1 | -3 | 7 | 4 | -2
O=C(NCCCN1CCN(CCCNC(=O)c2cc([N+](=O)[O-])ccc2Cl)CC1)c1cc([N+](=O)[O-])ccc1Cl | 19 | 5 | 43* | 2
CCNc1ccc(C(=O)OC(C(=O)NC(N)=O)C(C)C)cc1[N+](=O)[O-] (stereo not given) | 8 | 36 | 54* | 32
CC(C)c1ccc(O)c(NC(=S)NC(=O)c2cccnc2)c1 | 3 | 41* | nt | 20
CCOC(=O)C(CC)(CCC(=O)OC)c1csc(Nc2ccccc2O)n1 (stereo not given) | 66* | 21 | 19 | 21
COc1cccc(-c2cc(C(=O)Nc3c(C)nn(Cc4ccccc4)c3C)no2)c1 | 41* | 10 | 55* | 10
CCC(=O)Oc1ccc(NC(=O)CSCc2ccccc2)cc1 | -2 | nt | 2 | 0
SMILES | Thrombin inh | FXIIa inh | KLK5 inh | FXIa inh 1536
Cc1ccsc1C(=O)NNC(=O)C1CC=CCC1C(=O)O (stereo not given) | 23 | 12 | 55* | 11
Cn1cc(C(=O)NCc2cccs2)c(=O)c2cc(S(=O)(=O)N3CCCC3)ccc21 | 74* | 3 | -6 | -2
Cc1ccc(C2C=C(c3ccccc3)Nc3nc(N4C(=O)CCC4=O)nn32)cc1 (stereo not given) | 48* | 6 | 0 | 2
COc1cccc(C2SCC(=O)N2c2ccc(C)cc2)c1OC (stereo not given) | 0 | 13 | -7 | 22
CC1=C(C(N)=O)C(c2ccccn2)n2nc(-c3ccccc3Cl)nc2N1 (stereo not given) | 36 | 30 | 43* | 6
CC1OC(O[C@H]2CC[C@]3(C)C4C=C[C@]56OC[C@@]7(CC[C@@H](C)[C@H](C)C75)[C@H](O)C[C@@]6(C)[C@]4(C)CC[C@H]3C2(C)C)C(OC2OC(CO)C(O)C(O)C2OC2OCC(O)C(O)C2O)C(O)C1O (stereo not given in full) | 55* | 4 | 0 | 0
CCOC(=O)CC1C(=O)NCCN1Cc1cccc(C(F)(F)F)c1 (stereo not given) | -7 | -4 | 40* | -8
O=C(N/N=C/c1ccc(OC(=O)c2ccccc2)c([N+](=O)[O-])c1)c1ccc(O)cc1 | -8 | 8 | -2 | -2
O=C1c2cccc3cccc(c23)C(=O)N1OS(=O)(=O)c1ccc(Cl)cc1 | -1 | 6 | -24 | 3
Cc1nn(Cc2ccc(C(=O)Nc3nccs3)cc2)c(C)c1Cl | 104* | 25 | 44* | 13
Cc1cc(NC(=S)N(Cc2ccc(Br)cc2)Cc2ccc(C(=O)O)cc2)ccc1Cl | -2 | 6 | nt | 4
Cc1cc(C)c(OCC(=O)Nc2nnn(C)n2)c(Br)c1 | -9 | -1 | -36 | 0
COC(=O)c1cc(OC)c(OC)cc1NC(=S)Nc1cc(Cl)ccc1OC | -9 | -2 | 6 | -9
CCOC(=O)CCCNC(=O)CCNC(=O)c1ccc(OC(C)C)cc1 | 22 | 16 | 40* | 13
